Active and inactive are the calls of the source. No cut-off for these calls is given here.
Assays:
[1] = target: ENaC alpha subunit (epithelial sodium channel subunit alpha) (Homo sapiens, UniProt P37088); assay: Inhibition of S-3969-stimulated recombinant human ENaC alpha subunit expressed in HEK293 cells at 10 uM preincubated for 5 mins followed by S-3969 stimulation by FLIPR assay; format: cell-based; conditions: HEK293 cells expressing recombinant human ENaC alpha subunit
In short: (§1)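 HEK-293 cells transfected with human ENaC α, β and γ cDNA together, plated at 20 000 cells/well, incubated overnight at 37 °C. Loaded with membrane-potential red dye for 30 min at 37 °C. Compound preincubated 5 min in HEPES-buffered salt solution (pH 7.4, 0.3% DMSO), then stimulated with 1 µM S-3969, read on FLIPR. Signal normalized to agonist alone (100%) and agonist plus 30 µM benzamil (0%). n = 4 wells.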

[2] = target: ENaC gamma subunit (epithelial sodium channel subunit gamma) (Homo sapiens, UniProt P51170); assay: Inhibition of S-3969-stimulated recombinant human ENaC gamma subunit expressed in HEK293 cells at 10 uM preincubated for 5 mins followed by S-3969 stimulation by FLIPR assay; format: cell-based; conditions: HEK293 cells expressing recombinant human ENaC gamma subunit; in short: as §1
ENaC gamma subunit (epithelial sodium channel subunit gamma), sequence (P51170 whole entry): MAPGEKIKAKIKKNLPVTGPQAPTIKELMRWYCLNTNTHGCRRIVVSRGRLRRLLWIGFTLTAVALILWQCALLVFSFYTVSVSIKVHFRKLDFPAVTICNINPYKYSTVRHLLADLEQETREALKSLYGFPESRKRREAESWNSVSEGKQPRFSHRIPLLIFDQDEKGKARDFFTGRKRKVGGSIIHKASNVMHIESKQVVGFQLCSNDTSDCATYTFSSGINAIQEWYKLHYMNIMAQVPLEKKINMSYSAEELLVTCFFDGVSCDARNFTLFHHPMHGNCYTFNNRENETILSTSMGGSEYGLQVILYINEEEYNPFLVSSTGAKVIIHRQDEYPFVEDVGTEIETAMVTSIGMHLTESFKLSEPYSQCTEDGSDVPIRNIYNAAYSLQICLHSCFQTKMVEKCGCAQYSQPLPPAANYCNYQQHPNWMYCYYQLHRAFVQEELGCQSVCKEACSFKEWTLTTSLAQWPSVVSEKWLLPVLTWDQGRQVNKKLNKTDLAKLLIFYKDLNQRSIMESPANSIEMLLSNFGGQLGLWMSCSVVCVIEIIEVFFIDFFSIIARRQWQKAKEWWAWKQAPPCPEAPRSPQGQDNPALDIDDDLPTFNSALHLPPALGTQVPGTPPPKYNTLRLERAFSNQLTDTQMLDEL

HT-1080 = assay: Antimetastatic activity against luciferase-tagged human HT1080 cells xenografted in NOD.Cg-Prkdc<scid>-IL2rg<tm1Wjl>SzJAusb mouse assessed as inhibition of late-stage lung metastasis at 7.5 mg/kg/day, ip administered from day -1 to day 20 measured day 21
[3] = target: ENaC beta subunit (epithelial sodium channel subunit beta) (Homo sapiens, UniProt P51168); assay: Inhibition of S-3969-stimulated recombinant human ENaC beta subunit expressed in HEK293 cells at 10 uM preincubated for 5 mins followed by S-3969 stimulation by FLIPR assay; format: cell-based; conditions: HEK293 cells expressing recombinant human ENaC beta subunit; in short: as §1
ENaC beta subunit (epithelial sodium channel subunit beta), sequence (P51168 whole entry): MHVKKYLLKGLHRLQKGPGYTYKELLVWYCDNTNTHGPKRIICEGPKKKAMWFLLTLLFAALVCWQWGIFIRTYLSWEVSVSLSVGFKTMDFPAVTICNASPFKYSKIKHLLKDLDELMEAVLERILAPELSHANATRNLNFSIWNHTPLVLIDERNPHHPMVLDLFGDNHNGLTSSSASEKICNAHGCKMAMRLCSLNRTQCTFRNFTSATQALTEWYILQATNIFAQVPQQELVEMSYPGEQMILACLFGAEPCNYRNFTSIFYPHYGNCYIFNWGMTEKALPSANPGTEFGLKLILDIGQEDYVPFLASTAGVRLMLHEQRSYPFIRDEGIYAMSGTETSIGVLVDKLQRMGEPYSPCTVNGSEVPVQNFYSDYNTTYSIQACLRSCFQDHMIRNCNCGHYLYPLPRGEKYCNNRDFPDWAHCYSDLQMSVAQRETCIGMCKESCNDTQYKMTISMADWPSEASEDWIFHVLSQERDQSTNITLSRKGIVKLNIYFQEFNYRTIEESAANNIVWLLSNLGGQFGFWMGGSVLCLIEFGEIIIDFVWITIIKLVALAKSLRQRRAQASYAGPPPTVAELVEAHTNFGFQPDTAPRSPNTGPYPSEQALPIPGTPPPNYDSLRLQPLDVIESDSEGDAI

ENaC alpha subunit (epithelial sodium channel subunit alpha), sequence (P37088 whole entry): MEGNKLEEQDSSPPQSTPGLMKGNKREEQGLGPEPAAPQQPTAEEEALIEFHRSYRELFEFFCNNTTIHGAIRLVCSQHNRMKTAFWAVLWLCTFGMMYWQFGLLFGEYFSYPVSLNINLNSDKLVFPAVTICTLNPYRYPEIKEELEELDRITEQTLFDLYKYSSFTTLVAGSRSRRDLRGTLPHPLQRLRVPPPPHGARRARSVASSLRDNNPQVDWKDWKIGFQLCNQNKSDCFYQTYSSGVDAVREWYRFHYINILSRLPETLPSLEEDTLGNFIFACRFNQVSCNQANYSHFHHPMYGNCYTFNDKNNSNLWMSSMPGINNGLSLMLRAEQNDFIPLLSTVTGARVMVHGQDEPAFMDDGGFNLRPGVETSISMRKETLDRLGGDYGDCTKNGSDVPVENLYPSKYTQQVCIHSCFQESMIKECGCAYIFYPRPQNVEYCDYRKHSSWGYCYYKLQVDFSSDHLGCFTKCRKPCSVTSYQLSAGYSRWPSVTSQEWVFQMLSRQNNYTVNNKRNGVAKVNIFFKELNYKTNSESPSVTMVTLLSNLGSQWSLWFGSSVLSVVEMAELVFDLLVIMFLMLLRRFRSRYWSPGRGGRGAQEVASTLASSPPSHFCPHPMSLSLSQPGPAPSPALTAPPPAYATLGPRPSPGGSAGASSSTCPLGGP

Q: How did the inhibition at 5 min, 10 µM [1] turn out when `N=C(N)NC(=O)c1nc(Cl)c(N)nc1N` [AMILORIDE] was run?
A: 68%

Q: And the inhibition at 5 min, 10 µM [2]?
A: 68%

Q: What about the inhibition (HT-1080) of the same compound?
A: inactive

Q: And the inhibition at 5 min, 10 µM [3]?
A: 68%

From ChEMBL document CHEMBL4196166 (J Med Chem, 2018)
